Activity calls are given as the source filed them. The rule behind the calls is not given here.
Assays:
[1] = target: Autotaxin (Bos taurus) (UniProt A1A4K5); assay: Inhibition of ATX in fetal bovine serum using FS-3 as substrate at 10 uM after 2 hrs by fluorescence assay
Procedure, shortened: (§1)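 ATX source: fetal bovine serum, mixed with compound in 0.1% BSA and 1 µM FS-3 in Tris-HCl pH 8.0 buffer (1 mM CaCl2, 1 mM MgCl2, 5 mM KCl, 140 mM NaCl). Fluorescence (485/530 nm) read before and after 2 h at 37 °C; pre-incubation value subtracted, normalized to vehicle as percent inhibition; triplicate wells, mean ± S.E.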

[2] = target: Autotaxin (Bos taurus) (UniProt A1A4K5); assay: Inhibition of ATX in fetal bovine serum using FS-3 as substrate at 0.1 to 10 uM after 2 hrs by fluorescence assay; procedure, shortened: as §1
[3] = Lipophilicity, Log P of the compound; type: physicochemical; conditions: octanol/water
[4] = system: Rattus norvegicus; assay: (§2) Neuroprotective effect against transient cerebral ischemia-induced delayed neuronal death in Wistar rat hippocampal CA1 region assessed as decrease in GFAP accumulation at 180 ug/kg/5 days dosed through mini-osmotic pump measured after 5 days of occlusion for 8 mins by immunohistochemical staining relative to control; type: functional, organism-based
Procedure, shortened: (§3)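 Male Wistar rats under halothane; compound (180 µg·kg−1·5 days−1) or 0.2% fatty-acid-free BSA vehicle given by subcutaneous pump implanted 35–60 min before ischemia. Vertebral arteries ligated, both carotids occluded 8 min at ~37.5 °C. On day 5, formalin perfusion and paraffin sections (6 µm) of hippocampal CA1 stained with HE or anti-GFAP.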

[5] = target: Autotaxin (Homo sapiens) (UniProt Q13822); assay: Inhibition of ATX-mediated human MDA-MB-231 cell migration at 10 uM after 8 hrs by Cyto Fluor spectrophotometry relative to lysophosphatidyl choline
Procedure, shortened: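 Calcein-AM-stained MDA-MB-231 cells (4 × 10^5 cells/mL in DMEM with 0.1% fatty-acid-free BSA) placed in upper wells over 8-µm pore membranes; lower wells held 200 µM LPC plus 10 µM compound. Incubated 8 h at 37 °C; non-migrated cells wiped off, migrated-cell fluorescence read at 485/530 nm. Percent of LPC-only control; triplicate wells, ≥3 independent experiments.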

[6] = system: Rattus norvegicus; assay: Antinociceptive activity in Wistar rat assessed as reduction in A-reflex at 0.2 mg/kg, iv by electromyogram analysis relative to control; type: functional, organism-based; parameters: dose 0.2 mg/kg
Procedure, shortened: (§4)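 Anesthetised adult male Wistar rats (310–370 g; pentobarbital 50 mg/kg ip); jugular vein catheter for iv dosing at 0.2 mg/kg, blood pressure and heart rate monitored, end-tidal CO2 kept near 3.0%. Reflex EMG evoked by single shocks, averaged over ~50 trials at 3-s intervals; response area expressed as percent of control size 0–15 min before injection; mean ± S.E.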

[7] = system: Rattus norvegicus; assay: Antinociceptive activity in Wistar rat assessed as reduction in somato-somatic C-reflex at 0.2 mg/kg, iv by electromyogram analysis relative to control; type: functional, organism-based; parameters: dose 0.2 mg/kg; procedure, shortened: as §4
[8] = system: Rattus norvegicus; assay: as §2, with “reduction” for “decrease”, “pyknosis and shrinkage of cells” for “GFAP accumulation”, “hematoxylin/eosin based” for “immunohistochemical”; type: functional, organism-based; procedure, shortened: as §3
[9] = system: Rattus norvegicus; assay: Antinociceptive activity in Wistar rat assessed as somato-somatic C-reflex at 0.2 mg/kg, iv by electromyogram analysis relative to control; type: functional; procedure, shortened: as §4
[10] = species: Rattus norvegicus; assay: Ratio of natural cPA effective dose to compound effective dose for antinociceptive activity in Wistar rat assessed as reduction in somato-somatic C-reflex; type: functional

CCCCCC/C=C\CCCCCCCC(=O)OC[C@@H]1CSP(=O)(O)O1
inhibition [1]: 40%

CCCCCC/C=C\CCCCCCCC(=O)OC[C@H]1CSP(=O)(O)O1
inhibition [2]: Active

CCCCCC/C=C\CCCCCCCC(=O)OCC1CSP(=O)(O)O1.CCN(CC)CC (racemic)
logP [3]: 5.96 | Activity [4]: Active | inhibition [5]: > 40% | Activity [6]: inactive | Activity [7]: Active | Activity [8]: Active | Activity [9]: 87%

CCCCCC/C=C\CCCCCCCC(=O)OCC1COP(=O)([O-])C1.[Na+] (racemic)
fold change (FC) [10]: 10 | inhibition [2]: Active | Activity [9]: 83%

CCCCCCCC/C=C\CCCCCCCC(=O)OCC1CSP(=O)(O)O1 (racemic)
inhibition [5]: > 40%

CCCCCCCCCCCCCCCC(=O)OCC1CSP(=O)(O)O1 (racemic)
inhibition [5]: > 40%

CCCCCCCCCCCCCCCCCC(=O)OCC1CSP(=O)(O)O1 (racemic)
inhibition [5]: > 40%
